Experimental data taken from ChEMBL document CHEMBL1139016, “Synthesis and antiviral activity of 2'-deoxy-2'-fluoro-2'-C-methyl purine nucleosides as inhibitors of hepatitis C virus RNA replication” (Bioorg Med Chem Lett, 2006).

Columns and labels:
[1] = test system: Hepatitis C virus; experiment: Antiviral activity against HCV replication; format: functional, organism-based, Hepacivirus hominis
[2] = test system: Huh-7; experiment: Cytotoxicity against Huh7 cells by MTS assay; format: functional; conditions: Homo sapiens
Summary of the method: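 Cells exposed to compound for 96 h; viability read by MTS tetrazolium reduction (non-radioactive cell proliferation kit); CC50 taken as the 50% cytotoxic concentration.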

SMILES	EC90 [1]	CC50 [2]
C[C@@]1(F)[C@H](O)[C@@H](CO)O[C@H]1n1cnc2c(O)nc(N)nc21	56 µM	> 100 µM
C[C@@]1(F)[C@H](O)[C@@H](CO)O[C@H]1n1cnc2c(Cl)ncnc21	88.2 µM	27.1 µM
C[C@@]1(O)[C@H](O)[C@@H](CO)O[C@H]1n1cnc2c(N)ncnc21	1.4 µM	15 µM
C[C@@]1(O)[C@H](O)[C@@H](CO)O[C@H]1n1cnc2c(=O)[nH]c(N)nc21 [2'-B-METHYL-GUANOSINE]	10.8 µM	> 100 µM
C[C@@]1(F)[C@H](O)[C@@H](CO)O[C@H]1n1cnc2c(N)ncnc21	> 100 µM	> 100 µM
C[C@@]1(F)[C@H](O)[C@@H](CO)O[C@H]1n1cnc2c(Cl)nc(N)nc21	62.4 µM	> 100 µM
